The values below come from ChEMBL document CHEMBL1122720, “Synthesis and neuroleptic activity of N-[(1-ethyl-2-pyrrolidinyl)methyl]-2-methoxy-5-sulfonamidobenzamide s” (J Med Chem, 1984).

Molecules are shown by their SMILES. Where only a bound is given, the exact number is not on record here.

One data set has as its system Canis familiaris. The experiment in a line: Inhibition of apomorphine induced emesis in dogs following p.o. administration. It counts as functional. The settings on record: Canis lupus familiaris, po. Put shortly:
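Dogs were fasted and dosed 1 h before apomorphine 0.1 mg/kg s.c. Vomits within 30 min were counted and compared with the same dog's count 2 weeks earlier. ED50 was found by the up-and-down method.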

The subject of another data set is Mus musculus. The experiment in a line: Inhibition of apomorphine induced climbing in mice following p.o. administration. It counts as functional. The settings on record: po. A digest of the protocol: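 Mice in two to three groups of 10 got the drug orally as a gum arabic suspension, then apomorphine 1 mg/kg s.c. 60 min later. Each mouse was caged in wire mesh and watched for 3 min from 20 min after apomorphine for wall-climbing, judged against a control group. ED50 (mg/kg) came from regression analysis.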

The nature of data set [1]: Toxicity in mice following p.o. administration. It counts as organism-based. The settings on record: mouse, in vivo, po. A digest of the protocol:
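Groups of 10 mice received the drug orally. Deaths were scored on day 7 after dosing, and LD50 (mg/kg) was obtained by graphical interpolation.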

As usually defined, the ED50 is the dose that gives a 50% effect, or the effect in half of the subjects. A higher ED50 goes with weaker potency. By LD50 is commonly meant the dose expected to kill half of the subjects tested. Low values mean a more toxic substance, high ones a less toxic substance. `CCN1CCCC1CNC(=O)c1cc(NS(=O)(=O)NC)c(C)cc1OC` (stereo unspecified): the ED50 is greater than 1 mg/kg with Canis familiaris and greater than 50 mg/kg with Mus musculus. Moreover, in data set [1], the LD50 is greater than 1000 mg/kg.

Regarding `CCN1CCCC1CNC(=O)c1cc(NS(C)(=O)=O)c(C)cc1OC` (stereo unspecified), the ED50 in the data set on Canis familiaris was 1 mg/kg; with Mus musculus, 35.6 mg/kg. The LD50 in data set [1] was 750 mg/kg.

As to `CCN1CCCC1CNC(=O)c1cc(NS(=O)(=O)NC)c(Cl)cc1OC` (stereo unspecified), the ED50 in the data set with Canis familiaris is greater than 1 mg/kg; with Mus musculus it was greater than 50 mg/kg. Also, the LD50 in data set [1] is greater than 1000 mg/kg.

Take `CCN1CCCC1CNC(=O)c1cc(NS(=O)(=O)NC)ccc1OC` (stereo unspecified): the values for the ED50 with Canis familiaris and with Mus musculus were greater than 1 mg/kg and greater than 50 mg/kg, respectively. In addition, the LD50 in data set [1] was greater than 1000 mg/kg.

On to `CCN1CCCC1CNC(=O)c1cc(NS(N)(=O)=O)ccc1OC` (stereo unspecified), for which the ED50 with Canis familiaris is 10 mg/kg; in the data set on Mus musculus it was greater than 50 mg/kg. Moreover, the LD50 in data set [1] was greater than 1000 mg/kg.

Take `CCN1CCCC1CNC(=O)c1cc(NS(=O)(=O)N(C)C)ccc1OC` (stereo unspecified): the figures for the ED50 in the data set with Canis familiaris and in the data set with Mus musculus were 1 mg/kg and greater than 50 mg/kg, respectively. This compound also came in with a 50% lethal dose (LD50) in data set [1] of 750 mg/kg.

As to `CCN1CCCC1CNC(=O)c1cc(N(C)S(C)(=O)=O)ccc1OC` (stereo unspecified), the ED50 in the data set with Canis familiaris came out at 0.17 mg/kg; in the data set with Mus musculus, 22.9 mg/kg. This compound also came in with an LD50 in data set [1] greater than 1000 mg/kg.

On to `CCN1CCCC1CNC(=O)c1cc(N(C)S(N)(=O)=O)c(C)cc1OC` (stereo unspecified), for which the values for the ED50 in the data set with Canis familiaris and in the data set with Mus musculus were 1 mg/kg and greater than 50 mg/kg, respectively. In data set [1], this compound gave a 50% lethal dose (LD50) greater than 1000 mg/kg.

For `CCN1CCCC1CNC(=O)c1cc(NS(C)(=O)=O)c(Cl)cc1OC` (stereo unspecified), the figures for the ED50 in the data set on Canis familiaris and with Mus musculus were 0.1 mg/kg and 9.1 mg/kg, respectively. In data set [1], this compound yielded an LD50 greater than 1000 mg/kg.

On to `CCN1CCCC1CNC(=O)c1cc(NS(N)(=O)=O)c(C)cc1OC` (stereo unspecified), for which the values for the ED50 in the data set on Canis familiaris and in the data set on Mus musculus were greater than 1 mg/kg and greater than 50 mg/kg, respectively. For the same compound, the LD50 in data set [1] is greater than 1000 mg/kg.

For the compound `CCN1CCCC1CNC(=O)c1cc(N(C)S(=O)(=O)N(C)C)ccc1OC` (stereo unspecified), the ED50 was determined as 1 mg/kg in the data set on Canis familiaris and 36.2 mg/kg in the data set on Mus musculus. This compound had an LD50 in data set [1] of 750 mg/kg.

On to `CCN1CCCC1CNC(=O)c1cc(NS(=O)(=O)N(C)C)c(Cl)cc1OC` (stereo unspecified), for which the results for the ED50 with Canis familiaris and in the data set with Mus musculus were 0.05 mg/kg and 8.3 mg/kg, respectively. In data set [1], the LD50 was greater than 1000 mg/kg.

On to `CCN1CCCC1CNC(=O)c1cc(N(C)S(N)(=O)=O)c(Cl)cc1OC` (stereo unspecified), for which the median effective dose (ED50) was 1 mg/kg in the data set with Canis familiaris and greater than 50 mg/kg with Mus musculus. The compound also showed an LD50 in data set [1] greater than 1000 mg/kg.

On to `CCN1CCCC1CNC(=O)c1cc(NS(=O)(=O)N(C)C)c(C)cc1OC` (stereo unspecified), for which the ED50 was 0.05 mg/kg with Canis familiaris and 13.3 mg/kg with Mus musculus. In addition, the LD50 in data set [1] is greater than 1000 mg/kg.

Turning to `CCN1CCCC1CNC(=O)c1cc(N(C)S(C)(=O)=O)c(C)cc1OC` (stereo unspecified), the ED50 with Canis familiaris turned out to be 1 mg/kg; in the data set on Mus musculus, 26.1 mg/kg. Besides, the 50% lethal dose (LD50) in data set [1] is greater than 1000 mg/kg.

Turning to `CCN1CCCC1CNC(=O)c1cc(N(C)S(=O)(=O)N(C)C)c(C)cc1OC` (stereo unspecified), the ED50 with Canis familiaris was 1 mg/kg; in the data set on Mus musculus it was greater than 50 mg/kg. The compound also had an LD50 in data set [1] of 750 mg/kg.

As to `CCN1CCCC1CNC(=O)c1cc(N(C)S(=O)(=O)N(C)C)c(Cl)cc1OC` (stereo unspecified), the ED50 was determined as 0.1 mg/kg with Canis familiaris and 31.8 mg/kg with Mus musculus. The compound further yielded an LD50 in data set [1] of 750 mg/kg.

Regarding `CCN1CCCC1CNC(=O)c1cc(N(C)S(N)(=O)=O)ccc1OC` (stereo unspecified), the ED50 was 1 mg/kg in the data set with Canis familiaris and greater than 50 mg/kg in the data set with Mus musculus. Besides, the LD50 in data set [1] is greater than 1000 mg/kg.

As to `CCN1CCCC1CNC(=O)c1cc(N(C)S(C)(=O)=O)c(Cl)cc1OC` (stereo unspecified), the ED50 was 0.1 mg/kg in the data set on Canis familiaris and 7.7 mg/kg in the data set on Mus musculus. The compound further returned an LD50 in data set [1] greater than 500 mg/kg.

Turning to `CCN1CCCC1CNC(=O)c1cc(NS(C)(=O)=O)ccc1OC` (stereo unspecified), the ED50 in the data set on Canis familiaris is 2 mg/kg; with Mus musculus, greater than 50 mg/kg. The 50% lethal dose (LD50) in data set [1] is greater than 500 mg/kg.

Regarding `CCN1CCCC1CNC(=O)c1cc(NS(N)(=O)=O)c(Cl)cc1OC` (stereo unspecified), the ED50 in the data set on Canis familiaris is 1 mg/kg; with Mus musculus, greater than 50 mg/kg. Besides, the LD50 in data set [1] is greater than 1000 mg/kg.

Regarding `CCN1CCCC1CNC(=O)c1cc(S(N)(=O)=O)ccc1OC` (stereo unspecified) [SULPIRIDE], the ED50 was determined as 0.09 mg/kg with Canis familiaris and 174 mg/kg in the data set on Mus musculus. In addition, the 50% lethal dose (LD50) in data set [1] is greater than 3000 mg/kg.
